Results on 13 compounds are retold here after ChEMBL document CHEMBL1140061, “Novel azolyl-(phenylmethyl)]aryl/heteroarylamines: potent CYP26 inhibitors and enhancers of all-trans retinoic acid activity in neuroblastoma cells” (Bioorg Med Chem, 2008).

The source made the active and inactive calls. No cut-off for these calls is given here.

In one experiment the test system is T47D. As to the kind of experiment: Inhibition of all-trans retinoic acid metabolism in human T47D cells. The experiment is classed as functional, cell-based.
The subject of experiment [1] is SH-SY5Y. In words: Increase of all-trans retinoic acid-induced CYP26B1 mRNA expression in human SH-SY5Y cells at 1 uM after 24 hrs relative to all-trans retinoic acid. The class given is functional. The gist of the method: (§1)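 SH-SY5Y neuroblastoma cells were grown at 37 °C in RPMI 1640 with 10% foetal calf serum and 2 mM L-glutamine under 5% CO2. Inhibitor was given alone or with atRA (DMSO vehicle) for 24 h. Total RNA was reverse transcribed and CYP26B1 was measured by TaqMan real-time PCR, normalised to β-actin. Results are fold change versus atRA-only cells by the comparative Ct method, mean ± S.E.M., n ≥ 3.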

Experiment [2] concerns SH-SY5Y. As to the kind of experiment: Increase in all-trans retinoic acid-induced CYP26B1 mRNA expression in human SH-SY5Y cells at 10 uM relative to R116010. The experiment is classed as functional, cell-based.
A further experiment addresses T1, Cytochrome P450 26A1 (Homo sapiens, UniProt O43174).
T1 sequence (O43174 whole entry): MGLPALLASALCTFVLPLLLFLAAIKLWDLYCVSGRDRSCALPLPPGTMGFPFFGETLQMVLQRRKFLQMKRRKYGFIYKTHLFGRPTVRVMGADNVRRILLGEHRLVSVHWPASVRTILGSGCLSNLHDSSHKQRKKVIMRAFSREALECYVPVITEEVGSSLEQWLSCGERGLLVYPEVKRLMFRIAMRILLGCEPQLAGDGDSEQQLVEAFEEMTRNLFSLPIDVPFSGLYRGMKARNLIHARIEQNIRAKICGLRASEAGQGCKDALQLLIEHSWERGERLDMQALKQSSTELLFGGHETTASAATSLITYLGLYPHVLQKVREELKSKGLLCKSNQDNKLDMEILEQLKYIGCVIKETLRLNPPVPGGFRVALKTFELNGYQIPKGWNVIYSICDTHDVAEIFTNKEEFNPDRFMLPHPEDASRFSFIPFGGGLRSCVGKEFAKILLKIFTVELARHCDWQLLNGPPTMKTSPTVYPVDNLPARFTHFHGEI
As to the kind of experiment: Inhibition of CYP26A1 in human MCF7 cells.

Experiment [3] deals with SH-SY5Y. As to the kind of experiment: Increase of CYP26B1 mRNA expression in human SH-SY5Y cells. The class given is functional, cell-based. The method in brief: as §1
The test system of experiment [4] is SH-SY5Y. As to the kind of experiment: Increase in all-trans retinoic acid-induced CYP26B1 mRNA expression in human SH-SY5Y cells at 0.01 to 10 uM after 24 hrs relative to all-trans retinoic acid. Particulars: in the assay text read “0.1 to 10 uM” for “0.01 to 10 uM”. The experiment is classed as functional. The method in brief:
as §1

As usually defined, the IC50 is the midpoint of a concentration-inhibition curve. The low end stands for higher potency, the high end for lower potency. As to `C[C@H]([C@@H](c1ccc(Nc2nc3ccccc3s2)cc1)n1ccnc1)N(C)C`, in the experiment with T47D, the IC50 was determined as 0.0087 µM. The “fold change (FC)” value with SH-SY5Y [1] turned out to be 5.

For the compound `c1ccc(C(c2ccc(Nc3ccc4ccccc4c3)cc2)n2ccnc2)cc1` (stereo unspecified), the outcome with SH-SY5Y [2] was Active. Moreover, the IC50 at Cytochrome P450 26A1 was 0.5 µM. Further, the outcome in the experiment on SH-SY5Y [3] was inactive.

As to `CC(c1ccc(Nc2ccccc2)cc1)n1cncn1` (stereo unspecified), on Cytochrome P450 26A1, the IC50 is more than 50 µM.

At Cytochrome P450 26A1, `c1ccc(Nc2ccc(C(c3ccccc3)n3cncn3)cc2)cc1` (stereo unspecified) showed a half-inhibitory concentration (IC50) of 5 µM. Further, the result in the experiment with SH-SY5Y [1] was inactive.

As to `CC(c1ccc(Nc2ccc3ccccc3c2)cc1)n1ccnc1` (stereo unspecified), inhibition on Cytochrome P450 26A1 was half-maximal at 15 µM (IC50).

At Cytochrome P450 26A1, `CC(c1ccc(Nc2ccccc2)cc1)n1ccnc1` (stereo unspecified) registered an IC50 of 35 µM.

Turning to `c1ccc(-c2ccc(C(c3cc4ccccc4o3)n3cncn3)cc2)cc1` (stereo unspecified), it took 7 µM to reach half-maximal inhibition on Cytochrome P450 26A1 (IC50).

`c1ccc(C(c2ccc(Nc3ccc4c(c3)CCC4)cc2)n2ccnc2)cc1` (stereo unspecified) registered an IC50 against Cytochrome P450 26A1 of 1 µM.

With `c1ccc(C(c2ccc(Nc3nc4ccccc4[nH]3)cc2)n2ccnc2)cc1` (stereo unspecified), the IC50 on Cytochrome P450 26A1 is 2.5 µM.

With `c1ccc(C(c2ccc(Nc3nc4ccccc4o3)cc2)n2ccnc2)cc1` (stereo unspecified), the “fold change (FC)” value in the experiment with SH-SY5Y [4] amounted to 4. In addition, on Cytochrome P450 26A1, the IC50 was determined as 0.9 µM. Further, the outcome in the experiment on SH-SY5Y [3] was inactive.

For the compound `c1ccc(C(c2ccc(Nc3nc4ccccc4s3)cc2)n2ccnc2)cc1` (stereo unspecified), the “fold change (FC)” value in the experiment on SH-SY5Y [4] worked out at 2. At Cytochrome P450 26A1, this compound had an IC50 of 1.5 µM. The result in the experiment on SH-SY5Y [3] was inactive.

Regarding `CCc1ccc(C(c2cc3ccccc3o2)n2cncn2)cc1` (stereo unspecified), the IC50 on Cytochrome P450 26A1 came to 4.5 µM.

Take `c1ccc(Nc2ccc(C(c3ccccc3)n3ccnc3)cc2)cc1` (stereo unspecified): at Cytochrome P450 26A1, the IC50 is 5 µM.
